Assay results as given in ChEMBL document CHEMBL2086320, “New synthetic inhibitors of fatty acid synthase with anticancer activity” (J Med Chem, 2012).
Values belong to the molecule of their own block, whether it stands above or below them. Activity calls are given as the source filed them. The rule behind the calls is not given here.

How the values were obtained:
[1] = target: Carnitine O-palmitoyltransferase 1, liver isoform (Rattus norvegicus, UniProt P32198); experiment: Stimulation of rat CPT1A expressed in Pichia pastoris mitochondrial using [3H]carnitine after 3 mins by forward exchange method; type: ADME; conditions: 0.05 h
Procedure, shortened: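 Mitochondria isolated from GS115 Pichia pastoris expressing rat CPT1A, used in a forward exchange assay with 200 µM inhibitor, 2 mM L-[³H]carnitine, 80 µM palmitoyl-CoA, 20 mM HEPES pH 7.0, 1% fatty-acid-free albumin and 40-75 mM KCl. Incubated 3 min at 30 °C, stopped with perchloric acid, butanol-extracted [³H]palmitoylcarnitine counted. Mean±SEM of at least three independent mitochondrial preparations.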

SK-BR-3 [2] = experiment: Effect on total AKT protein levels in human SKBR3 cells up to 24 hrs; type: functional, cell-based
Procedure, shortened: (§1)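 SK-Br3 cells treated for set times (6, 12 or 24 h; p-HER2 also at 2 h), trypsinized, and lysed in Tris pH 7.5/EDTA/NaCl/PMSF buffer. Equal protein resolved by SDS-PAGE (3-8% gel for HER2 forms, 4-12% gel for AKT/ERK). Blots blocked in 2.5% milk/TBS-T, primary antibody overnight at 4 °C, HRP secondary, chemiluminescence; β-actin reprobe as loading control. At least two independent experiments.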

BT-20 = experiment: Cytotoxicity against human BT20 cells; type: functional, cell-based
Procedure, shortened: (§2)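 MTT colorimetric assay: cells seeded at 5 or 7 x 10³ cells/well, attached overnight, then given fresh medium with a range of compound concentrations for 48 h at 37 °C, 5% CO2. MTT added for 3 h, formazan dissolved in DMSO, absorbance read at 570 or 540 nm. IC50 as mean±SEM from at least two independent experiments in duplicate or triplicate.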

[3] = Selectivity ratio of IC50 for human HL7702 cells to IC50 for human SKBR3 cells; type: ADME, cell-based; conditions: HL7702 cells (normal) versus SKBR3 cells, read-out: Ratio IC50
ZR-75-1 = experiment: Cytotoxicity against human ZR-75-1 cells; type: functional, cell-based; procedure, shortened: as §2
Mus musculus [4] = experiment: Toxicity against C57BL/6J mouse assessed as distress at 30 to 75 mg/kg, ip administered as single dose measured after 24 hrs; type: organism-based; parameters: dose 30-75 mg/kg, route intraperitoneal; conditions: in vivo
Procedure, shortened: (§3)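 Male C57BL/6J mice, 12 weeks, 23-25 g, acclimatized one week on standard chow, 12 h/12 h light/dark, 22 °C; 4 per group. Fasted 12 h during dark cycle, then one i.p. injection (0.5 mL) of compound or vehicle (DMSO dissolved in RPMI 1640). Free access to chow for 24 h, then body weight recorded and behaviour observed. Weight data mean ± SEM, n=4.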

SK-HEP1 = experiment: Cytotoxicity against human SKHEP1 cells; type: functional, cell-based; procedure, shortened: as §2
Mus musculus [5] = experiment: Toxicity against C57BL/6J mouse assessed as weight loss at 30 to 75 mg/kg, ip administered as single dose measured after 24 hrs; type: organism-based; parameters: dose 30-75 mg/kg, route intraperitoneal; conditions: in vivo; procedure, shortened: as §3
FASN/HER2 (Homo sapiens) [6] = target: T1, FASN/HER2 (Homo sapiens) (UniProt P04626+P49327); experiment: Inhibition of FASN/HER2 in human SK-BR-3 cells assessed as reduction in p-AKT levels after 6 hrs by Western blot analysis; type: cell-based; procedure, shortened: as §1
SK-BR-3 [7] = experiment: Cytotoxicity against human SKBR3 cells after 48 hrs by MTT assay; type: functional, cell-based; conditions: SK-BR-3, 48 h; procedure, shortened: as §2
HepG2 = experiment: Cytotoxicity against human HepG2 cells; type: functional, cell-based; procedure, shortened: as §2
[8] = Antiproliferative activity against human HMEpC cells; type: cell-based; procedure, shortened: as §2
MDA-MB-231 = experiment: Cytotoxicity against human MDA-MB-231 cells; type: functional, cell-based; procedure, shortened: as §2
Mus musculus [9] = experiment: Toxicity against C57BL/6J mouse assessed as change in food intake at 30 to 75 mg/kg, ip administered as single dose measured after 24 hrs; type: organism-based; parameters: dose 30-75 mg/kg, route intraperitoneal; conditions: in vivo; procedure, shortened: as §3
[10] = target: Receptor tyrosine-protein kinase erbB-2 (Homo sapiens) (UniProt P04626); experiment: Inhibition of HER2 signaling in human SK-BR-3 cells up to 24 hrs; type: cell-based; procedure, shortened: as §1
[11] = target: Fatty acid synthase (Homo sapiens) (UniProt P49327); experiment: Inhibition of FASN in human SK-BR-3 cells assessed as oxidation of NADPH at 4 uM after 24 hrs by Spectrophotometric analysis relative to control; type: cell-based
FASN/HER2 (Homo sapiens) [12] = target: T1, FASN/HER2 (Homo sapiens); experiment: Inhibition of FASN/HER2 in human SK-BR-3 cells assessed as reduction in p-ERK1/2 levels after 6 hrs by Western blot analysis; type: cell-based; procedure, shortened: as §1
SK-BR-3 [13] = experiment: Cytotoxicity against human SKBR3 cells; type: functional, cell-based
Procedure, shortened: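 SK-Br3 cells (McCoy's 5A, 10% FBS) in MTT assay: seeded at 5 or 7 x 10³ cells/well, attached overnight, exposed 48 h to a range of concentrations. MTT 3 h at 37 °C, formazan in DMSO, absorbance at 570 or 540 nm. IC50 as mean±SEM of two independent experiments in triplicate.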

NCI-H460 = experiment: Cytotoxicity against human H460 cells; type: functional, cell-based; procedure, shortened: as §2
A549 = experiment: Cytotoxicity against human A549 cells; type: functional, cell-based; procedure, shortened: as §2
SK-BR-3 [14] = experiment: Effect on total HER2 protein levels in human SKBR3 cells up to 6 hrs by Western blot analysis; type: functional, cell-based; procedure, shortened: as §1
PANC-1 = experiment: Cytotoxicity against human PANC1 cells; type: functional, cell-based; procedure, shortened: as §2
[15] = target: Receptor tyrosine-protein kinase erbB-2 (Homo sapiens) (UniProt P04626); experiment: Inhibition of HER2 phosphorylation in human SK-BR-3 cells after 2 hrs by Western blot analysis; type: cell-based; procedure, shortened: as §1
HCT-116 = experiment: Cytotoxicity against human HCT116 cells; type: functional, cell-based; procedure, shortened: as §2
SK-BR-3 [16] = experiment: Induction of apoptosis in human SKBR3 cells assessed as cleavage of PARP by Western blot analysis; type: functional, cell-based; conditions: TDE = time-dependent effect
Procedure, shortened: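 SK-Br3 cells treated for up to 48 h, then immunoblotted for PARP on a 4-12% SDS gel. Intact PARP at 116 kDa, cleavage fragment at 89 kDa. Chemiluminescent detection with β-actin reprobe as loading control. At least two independent experiments.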

[17] = Cytotoxicity against human HCC827 cells; type: functional, cell-based; procedure, shortened: as §2
SK-BR-3 [18] = experiment: Effect on total HER2 protein levels in human SKBR3 cells up to 6 hrs by ELISA; type: functional, cell-based
SK-BR-3 [19] = experiment: Effect on total ERK1/2 protein levels in human SKBR3 cells up to 24 hrs; type: functional, cell-based; procedure, shortened: as §1
A-431 = experiment: Cytotoxicity against human A431 cells; type: functional, cell-based; procedure, shortened: as §2
Mus musculus [20] = experiment: Toxicity against C57BL/6J mouse assessed as altered behaviour at 30 to 75 mg/kg, ip administered as single dose measured after 24 hrs; type: organism-based; parameters: dose 30-75 mg/kg, route intraperitoneal; conditions: in vivo; procedure, shortened: as §3
AU565 = experiment: Cytotoxicity against human AU565 cells; type: functional, cell-based; procedure, shortened: as §2
MCF7 = experiment: Cytotoxicity against human MCF7 cells; type: functional, cell-based; procedure, shortened: as §2
Mus musculus [21] = experiment: Toxicity against C57BL/6J mouse assessed as signs of suffering at 30 to 75 mg/kg, ip administered as single dose measured after 24 hrs; type: organism-based; parameters: dose 30-75 mg/kg, route intraperitoneal; conditions: in vivo; procedure, shortened: as §3
[22] = Selectivity ratio of IC50 for human HMEpC cells to IC50 for human SKBR3 cells; type: ADME, cell-based, SK-BR-3; conditions: HMEpC cells (normal) versus SKBR3 cells, read-out: Ratio IC50
Bel-7402 = experiment: Cytotoxicity against human Bel7402 cells; type: functional, cell-based; procedure, shortened: as §2
[23] = target: Receptor tyrosine-protein kinase erbB-2 (Homo sapiens) (UniProt P04626); experiment: Inhibition of HER2 phosphorylation in human SK-BR-3 cells after 6 hrs by Western blot analysis; type: cell-based
Procedure, shortened: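 SK-Br3 cells treated for 6, 12 or 24 h, harvested with trypsin-EDTA, lysed in Tris-HCl pH 7.5/EDTA/NaCl/PMSF buffer at 4 °C. Equal protein run on 3-8% SDS-PAGE and transferred to nitrocellulose. Membranes probed overnight at 4 °C with anti-phospho-HER2 mouse monoclonal, then peroxidase secondary and chemiluminescence. Re-probed for β-actin as loading control. Gels are representative of at least two independent experiments.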

SK-BR-3 [24] = experiment: Cytotoxicity against human SKBR3 cells transfected with FASN specific siRNA assessed as cell death up to 10 uM by MTT assay; type: functional, cell-based
Procedure, shortened: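 SK-Br3 cells transfected with a pool of three FASN-specific siRNAs (72 h), run alongside control-transfected cells. MTT viability read after 24 h compound exposure instead of 48 h. Knockdown checked by FASN immunoblot with β-actin. Mean±SEM of three experiments in duplicate; Student's t-test against the same concentration in control-transfected cells.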

SK-BR-3 [25] = experiment: Effect on total HER protein levels in human SKBR3 cells up to 24 hrs; type: functional, cell-based; procedure, shortened: as §1
SK-OV-3 = experiment: Cytotoxicity against human SKOV3 cells; type: functional, cell-based; procedure, shortened: as §2
[26] = Antiproliferative activity against human HL7702 cells; type: cell-based; conditions: L02; procedure, shortened: as §2
Mus musculus [27] = experiment: Toxicity against C57BL/6J mouse assessed as signs of suffering at 30 mg/kg, ip administered as single dose measured after 24 hrs; type: organism-based; parameters: dose 30 mg/kg, route intraperitoneal; conditions: in vivo; procedure, shortened: as §3
Mus musculus [28] = experiment: Toxicity against C57BL/6J mouse assessed as weight loss at 30 mg/kg, ip administered as single dose measured after 24 hrs; type: organism-based; parameters: dose 30 mg/kg, route intraperitoneal; conditions: in vivo; procedure, shortened: as §3

Sequence of Receptor tyrosine-protein kinase erbB-2 (Homo sapiens) (P04626 whole entry): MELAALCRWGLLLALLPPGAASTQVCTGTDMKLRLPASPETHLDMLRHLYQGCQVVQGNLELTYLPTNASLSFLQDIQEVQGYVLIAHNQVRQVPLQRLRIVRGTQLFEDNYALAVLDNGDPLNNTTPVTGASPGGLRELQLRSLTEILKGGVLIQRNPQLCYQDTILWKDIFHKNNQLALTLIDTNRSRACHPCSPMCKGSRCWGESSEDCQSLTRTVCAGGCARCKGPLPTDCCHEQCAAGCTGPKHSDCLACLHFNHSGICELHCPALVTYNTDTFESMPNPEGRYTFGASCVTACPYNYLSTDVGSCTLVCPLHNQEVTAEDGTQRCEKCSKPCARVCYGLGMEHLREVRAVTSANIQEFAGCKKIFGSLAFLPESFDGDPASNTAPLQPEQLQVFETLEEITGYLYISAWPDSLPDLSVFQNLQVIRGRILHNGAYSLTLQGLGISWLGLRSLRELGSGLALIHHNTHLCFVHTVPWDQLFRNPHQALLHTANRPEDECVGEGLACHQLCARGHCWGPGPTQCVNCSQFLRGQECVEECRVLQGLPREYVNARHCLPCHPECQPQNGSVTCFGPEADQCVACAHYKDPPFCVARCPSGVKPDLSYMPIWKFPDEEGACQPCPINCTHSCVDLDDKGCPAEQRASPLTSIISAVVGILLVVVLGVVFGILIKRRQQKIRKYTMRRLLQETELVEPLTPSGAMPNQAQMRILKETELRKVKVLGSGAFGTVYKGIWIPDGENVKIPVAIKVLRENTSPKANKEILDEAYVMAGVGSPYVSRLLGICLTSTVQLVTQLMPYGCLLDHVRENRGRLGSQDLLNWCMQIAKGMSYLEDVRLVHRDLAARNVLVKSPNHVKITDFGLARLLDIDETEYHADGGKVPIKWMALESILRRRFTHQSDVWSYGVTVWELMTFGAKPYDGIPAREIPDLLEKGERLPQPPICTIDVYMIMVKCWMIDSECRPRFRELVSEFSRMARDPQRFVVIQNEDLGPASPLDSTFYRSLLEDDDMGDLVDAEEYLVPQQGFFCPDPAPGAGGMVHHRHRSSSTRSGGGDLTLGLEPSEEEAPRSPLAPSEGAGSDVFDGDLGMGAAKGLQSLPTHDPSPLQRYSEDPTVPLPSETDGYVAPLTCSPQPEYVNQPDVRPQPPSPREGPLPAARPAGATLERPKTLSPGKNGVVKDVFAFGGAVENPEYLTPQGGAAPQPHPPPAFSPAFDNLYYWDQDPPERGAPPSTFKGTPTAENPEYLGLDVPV
T1 sequence (P04626 whole entry, looked up): as the sequence (P04626 whole entry) above
T1 sequence (P49327 whole entry, looked up): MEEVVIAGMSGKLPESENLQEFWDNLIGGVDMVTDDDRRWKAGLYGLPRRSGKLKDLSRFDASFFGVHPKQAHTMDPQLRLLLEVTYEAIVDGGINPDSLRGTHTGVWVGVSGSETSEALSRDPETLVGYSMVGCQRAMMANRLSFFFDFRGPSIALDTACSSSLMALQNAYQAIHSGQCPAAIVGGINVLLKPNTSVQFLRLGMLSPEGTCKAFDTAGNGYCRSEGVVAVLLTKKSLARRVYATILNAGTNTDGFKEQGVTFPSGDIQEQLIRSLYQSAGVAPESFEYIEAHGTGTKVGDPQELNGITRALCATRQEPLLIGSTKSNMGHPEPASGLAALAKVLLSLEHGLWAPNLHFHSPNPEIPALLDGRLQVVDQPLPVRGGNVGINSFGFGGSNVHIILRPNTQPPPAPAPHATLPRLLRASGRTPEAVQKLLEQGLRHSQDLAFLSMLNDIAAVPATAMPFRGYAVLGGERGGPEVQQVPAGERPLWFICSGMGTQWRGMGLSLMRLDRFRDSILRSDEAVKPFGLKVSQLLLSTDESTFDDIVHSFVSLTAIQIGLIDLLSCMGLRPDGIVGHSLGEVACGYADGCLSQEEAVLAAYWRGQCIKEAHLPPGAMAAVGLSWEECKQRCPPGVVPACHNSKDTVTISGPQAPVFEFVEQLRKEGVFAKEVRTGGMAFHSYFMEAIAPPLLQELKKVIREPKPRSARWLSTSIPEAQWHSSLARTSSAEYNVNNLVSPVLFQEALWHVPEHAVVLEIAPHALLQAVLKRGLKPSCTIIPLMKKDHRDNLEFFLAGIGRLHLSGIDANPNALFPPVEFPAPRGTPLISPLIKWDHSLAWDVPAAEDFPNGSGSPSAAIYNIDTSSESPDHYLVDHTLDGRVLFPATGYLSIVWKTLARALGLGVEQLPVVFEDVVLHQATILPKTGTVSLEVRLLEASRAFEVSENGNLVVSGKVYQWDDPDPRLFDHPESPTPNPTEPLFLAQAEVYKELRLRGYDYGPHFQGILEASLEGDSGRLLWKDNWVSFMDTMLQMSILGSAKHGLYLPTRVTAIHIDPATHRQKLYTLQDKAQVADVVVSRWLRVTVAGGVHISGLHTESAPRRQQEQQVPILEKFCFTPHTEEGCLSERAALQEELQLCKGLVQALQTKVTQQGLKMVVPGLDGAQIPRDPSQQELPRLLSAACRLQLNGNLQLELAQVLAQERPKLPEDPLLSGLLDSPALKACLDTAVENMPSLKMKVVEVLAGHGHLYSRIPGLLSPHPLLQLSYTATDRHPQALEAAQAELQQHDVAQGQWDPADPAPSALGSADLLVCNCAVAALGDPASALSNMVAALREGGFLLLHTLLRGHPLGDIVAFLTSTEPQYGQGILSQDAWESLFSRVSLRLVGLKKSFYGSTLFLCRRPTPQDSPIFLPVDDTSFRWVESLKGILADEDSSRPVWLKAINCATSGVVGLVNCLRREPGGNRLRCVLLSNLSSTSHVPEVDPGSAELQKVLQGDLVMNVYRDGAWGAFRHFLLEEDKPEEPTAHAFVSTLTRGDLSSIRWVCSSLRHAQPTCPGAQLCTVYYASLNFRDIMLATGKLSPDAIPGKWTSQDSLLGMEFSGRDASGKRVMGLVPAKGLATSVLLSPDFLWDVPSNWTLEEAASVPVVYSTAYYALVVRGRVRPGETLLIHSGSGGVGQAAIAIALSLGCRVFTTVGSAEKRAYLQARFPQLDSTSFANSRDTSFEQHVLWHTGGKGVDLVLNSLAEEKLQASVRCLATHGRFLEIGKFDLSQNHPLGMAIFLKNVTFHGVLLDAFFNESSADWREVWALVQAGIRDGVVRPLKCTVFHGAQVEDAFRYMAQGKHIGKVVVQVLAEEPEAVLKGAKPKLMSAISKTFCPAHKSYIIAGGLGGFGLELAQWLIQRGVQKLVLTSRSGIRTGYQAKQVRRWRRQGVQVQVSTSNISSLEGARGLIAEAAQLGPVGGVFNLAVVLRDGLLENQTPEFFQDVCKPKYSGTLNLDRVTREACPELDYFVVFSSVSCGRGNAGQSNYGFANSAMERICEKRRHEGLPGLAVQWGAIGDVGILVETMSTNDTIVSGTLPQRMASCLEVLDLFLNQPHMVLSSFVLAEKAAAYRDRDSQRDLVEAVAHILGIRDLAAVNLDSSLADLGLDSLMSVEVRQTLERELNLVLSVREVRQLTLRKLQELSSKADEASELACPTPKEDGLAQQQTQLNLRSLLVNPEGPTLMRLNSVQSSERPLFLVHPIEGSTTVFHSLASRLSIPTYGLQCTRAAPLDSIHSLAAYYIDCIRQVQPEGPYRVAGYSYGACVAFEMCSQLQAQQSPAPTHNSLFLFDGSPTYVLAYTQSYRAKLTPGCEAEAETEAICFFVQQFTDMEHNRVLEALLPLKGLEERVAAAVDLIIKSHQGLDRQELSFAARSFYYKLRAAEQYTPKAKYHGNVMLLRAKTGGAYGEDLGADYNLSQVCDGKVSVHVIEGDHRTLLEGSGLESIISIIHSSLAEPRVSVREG
Sequence of Fatty acid synthase (Homo sapiens) (P49327 whole entry, looked up): as above

inhibition (FASN/HER2 (Homo sapiens) [6]): Active | inhibition [10]: Active | inhibition [11]: 90% | inhibition (FASN/HER2 (Homo sapiens) [12]): Active | inhibition [15]: Active | inhibition [23]: Active
SMILES: O=C(Oc1ccc(-c2ccc(OC(=O)c3cc(O)c(O)c(O)c3)cc2)cc1)c1cc(O)c(O)c(O)c1
Activity [1]: Non-toxic | Activity (SK-BR-3 [2]): inactive | IC50 (BT-20): 17 µM | selectivity ratio [3]: 10 | IC50 (ZR-75-1): 1.9 µM | Activity (Mus musculus [4]): Non-toxic | IC50 (SK-HEP1): 56 µM | Activity (Mus musculus [5]): Non-toxic | IC50 (SK-BR-3 [7]): 4 µM | IC50 (HepG2): 70 µM | IC50 [8]: 31 µM | IC50 (MDA-MB-231): 5 µM | Activity (Mus musculus [9]): Non-toxic | IC50 (SK-BR-3 [13]): 4 µM | IC50 (NCI-H460): 9 µM | IC50 (A549): 17 µM | Activity (SK-BR-3 [14]): inactive | IC50 (PANC-1): 2.1 µM | IC50 (HCT-116): 4 µM | Activity (SK-BR-3 [16]): tde | IC50 [17]: 14 µM | Activity (SK-BR-3 [18]): inactive | Activity (SK-BR-3 [19]): inactive | IC50 (A-431): 1.4 µM | Activity (Mus musculus [20]): Non-toxic | IC50 (AU565): 24 µM | IC50 (MCF7): 3.8 µM | Activity (Mus musculus [21]): Non-toxic | selectivity ratio [22]: 8 | IC50 (Bel-7402): 40 µM | Activity (SK-BR-3 [24]): inactive | Activity (SK-BR-3 [25]): inactive | IC50 (SK-OV-3): 5 µM | IC50 [26]: 41 µM

SMILES: C=C1C(=O)O[C@H](CCCCCCCC)[C@H]1C(=O)O (relative stereo)
Activity (Mus musculus [27]): Toxic | Activity (Mus musculus [28]): 21%
